Assay results as given in ChEMBL document CHEMBL1833825, “3-Aryl-2-[1H-benzotriazol-1-yl]acrylonitriles: a novel class of potent tubulin inhibitors” (Eur J Med Chem, 2011).
pIC50: −log10 of the molar value. The source made the active and inactive calls. The rule behind the calls is not given here.

Experiments:
SK-MEL-28 = experiment: Antiproliferative activity against human SK-MEL-28 cells after 96 hrs by MTT assay; format: functional; settings: SK-MEL-28, 96 h
In short: (§1)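 Solid-tumor lines (SK-MEL-28, MCF-7, SK-MES-1, HepG-2, DU-145) were seeded at 1×10^5 cells/mL in their specific media with 10% FCS plus antibiotics. Serial dilutions of compounds (100 mM DMSO stocks diluted in medium) were applied for 96 h at 37 °C, 5% CO2, with MTT readout. 50% proliferation-inhibition concentration; untreated controls underwent ≥3 multiplication rounds; mean of two experiments, duplicate variation <15%.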

CCRF-SB = experiment: Antiproliferative activity against human CCRF-SB cells after 96 hrs by MTT assay; format: functional
In short: (§2)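 Hematological lines (CCRF-CEM, CCRF-SB, WIL-2NS) were seeded exponentially growing at 1×10^5 cells/mL in RPMI-1640 with 10% FCS, penicillin G and streptomycin. They were exposed to serial dilutions (from 100 mM DMSO stocks) for 96 h at 37 °C, 5% CO2, then read by MTT. The value is the concentration giving 50% proliferation reduction, with controls allowed ≥3 rounds of multiplication. Mean of two experiments; duplicate variation <15%.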

K562 [1] = experiment: Cell cycle arrest in human K562 cells assessed as accumulation at S phase at total growth inhibitory compound concentration 24 hrs using propidium iodide staining by FACS analysis (reference value: 47%); format: functional; set-up: scale not given: the % may be the effect or the level left
K562 [2] = experiment: Cell cycle arrest in human K562 cells assessed as accumulation at G0/G1 phase at total growth inhibitory compound concentration 24 hrs using propidium iodide staining by FACS analysis (reference value: 35%); format: functional; set-up: scale not given: the % may be the effect or the level left
[3] = Cytotoxicity against human MT4 cells infected with HTLV-1 after 96 hrs by MTT assay; format: cell-based
In short: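 Mock-infected MT-4 cells (CD4+ T-cells carrying integrated HTLV-1 genome) were seeded at 1×10^5 cells/mL in RPMI-1640 with 10% FCS and penicillin/streptomycin. They were given serial compound dilutions for 96 h at 37 °C, 5% CO2, and viability was read by MTT. The value is the concentration reducing viability by 50%. Mean of two experiments; duplicate variation <15%.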

MCF7 = experiment: Antiproliferative activity against human MCF7 cells after 96 hrs by MTT assay; format: functional; settings: MCF7, 96 h; in short: as §1
CCRF-CEM = experiment: Antiproliferative activity against human CCRF-CEM cells after 96 hrs by MTT assay; format: functional; settings: read-out: CC50; in short: as §2
WIL2-NS = experiment: Antiproliferative activity against human WIL2-NS cells after 96 hrs by MTT assay; format: functional; in short: as §2
HepG2 = experiment: Antiproliferative activity against human HepG2 cells after 96 hrs by MTT assay; format: functional; settings: HepG2, 96 h; in short: as §1
DU-145 = experiment: Antiproliferative activity against human DU145 cells after 96 hrs by MTT assay; format: functional; settings: DU-145, 96 h, read-out: CC50; in short: as §1
K562 [4] = experiment: Cell cycle arrest in human K562 cells assessed as accumulation at G2/M phase at total growth inhibitory compound concentration 24 hrs using propidium iodide staining by FACS analysis (reference value: 18%); format: functional; set-up: scale not given: the % may be the effect or the level left
SK-MES-1 = experiment: Antiproliferative activity against human SKMES1 cells after 96 hrs by MTT assay; format: functional; settings: SK-MES-1, 96 h; in short: as §1
[5] = Displacement of [3H]paclitaxel from biotin-labeled tubulin after 2 hrs by competitive scintillation proximity assay
[6] = Displacement of [3H]colchicine from biotin-labeled tubulin after 2 hrs by competitive scintillation proximity assay
In short: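 Scintillation proximity format: biotinylated tubulin, reconstituted per manufacturer, was incubated with [3H]colchicine and diluted compound in binding buffer at 37 °C for 2 h. Streptavidin-coated yttrium SPA beads were then added and bound radioactivity counted. IC50 came from nonlinear regression.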

`Cc1ccc(/C=C(\C#N)n2nnc3cc(Cl)c(Cl)cc32)cc1` showed a CC50 (SK-MEL-28) of 20000 nM, a CC50 (CCRF-SB) of 2800 nM and an Activity (K562 [1]) of 15.5%. The Activity (K562 [2]) was 18.5%, the CC50 at 96 h [3] was 1700 nM and the CC50 (MCF7) was 27000 nM. The IC50 (50% antiproliferative concentration) (CCRF-CEM) was 2800 nM, the CC50 (WIL2-NS) was 7000 nM and the CC50 (HepG2) was 21000 nM. The IC50 (50% proliferation-inhibition concentration) (DU-145) was 17000 nM, the Activity (K562 [4]) was 67% and the CC50 (SK-MES-1) was 27000 nM.

With `N#C/C(=C\c1ccccc1)n1nnc2ccccc21` the CC50 at 96 h [3] was 4000 nM.

`N#C/C(=C\c1ccc(C(=O)O)cc1)n1nnc2ccccc21` showed a CC50 at 96 h [3] of 17000 nM.

In the case of `N#C/C(=C\c1ccccc1)n1nc2ccccc2n1`, the CC50 at 96 h [3] was 12000 nM.

In the case of `N#C/C(=C\c1ccc(Br)cc1)n1nnc2cc(Cl)c(Cl)cc21`, the CC50 (SK-MEL-28) was 10000 nM, the CC50 (CCRF-SB) was 12000 nM and the CC50 at 96 h [3] was 5400 nM. For the same compound, the CC50 (MCF7) was 8400 nM, the IC50 (50% antiproliferative concentration) (CCRF-CEM) was 5300 nM and the CC50 (WIL2-NS) was 18000 nM. For the same compound, the CC50 (HepG2) was 12000 nM, the IC50 (50% proliferation-inhibition concentration) (DU-145) was 7000 nM and the CC50 (SK-MES-1) was 10000 nM.

`N#C/C(=C\c1ccc2c(c1)OCO2)n1nnc2ccc(C(F)(F)F)cc21` showed a CC50 at 96 h [3] of 52000 nM.

`Cc1ccc(/C=C(\C#N)n2nnc3ccccc32)cc1` showed a CC50 (SK-MEL-28) of 300 nM, a CC50 (CCRF-SB) of 70 nM and a CC50 at 96 h [3] of 500 nM. For the same compound, the CC50 (MCF7) was 700 nM, the IC50 (50% antiproliferative concentration) (CCRF-CEM) was 200 nM and the CC50 (WIL2-NS) was 200 nM. The CC50 (HepG2) was 2200 nM, the IC50 (50% proliferation-inhibition concentration) (DU-145) was 500 nM and the CC50 (SK-MES-1) was 1700 nM.

With `N#C/C(=C\c1ccco1)n1nc2ccccc2n1` the CC50 at 96 h [3] was 375000 nM.

For `COc1ccc(/C=C(\C#N)n2nc3ccccc3n2)cc1OC`, the CC50 at 96 h [3] was 360000 nM.

`COc1ccc(/C=C(\C#N)n2nnc3ccccc32)cc1` gave a CC50 (SK-MEL-28) of 200 nM, a CC50 (CCRF-SB) of 90 nM and an Activity (K562 [1]) of 24%. The Activity (K562 [2]) was 5.5%, the CC50 at 96 h [3] was 50 nM and the CC50 (MCF7) was 100 nM. It also gave an IC50 (50% antiproliferative concentration) (CCRF-CEM) of 200 nM, a CC50 (WIL2-NS) of 100 nM and a CC50 (HepG2) of 800 nM. It also gave an IC50 (50% proliferation-inhibition concentration) (DU-145) of 600 nM, an Activity (K562 [4]) of 70.5% and a CC50 (SK-MES-1) of 600 nM.

With `COc1ccc(/C=C(\C#N)n2nnc3ccc(C(F)(F)F)cc32)cc1` the CC50 at 96 h [3] was 200000 nM.

Compound `N#C/C(=C\c1ccc(Cl)cc1)n1nnc2ccccc21` has a CC50 at 96 h [3] of 400 nM.

`N#C/C(=C\c1ccc(Cl)cc1Cl)n1nnc2ccccc21` showed a CC50 at 96 h [3] of 6000 nM.

`Sc1ncnc2nc[nH]c12` [MERCAPTOPURINE ANHYDROUS] gave a CC50 (SK-MEL-28) of 15000 nM, a CC50 (CCRF-SB) of 1100 nM and a CC50 at 96 h [3] of 100 nM. The CC50 (MCF7) was 3200 nM, the CC50 (WIL2-NS) was 3000 nM and the CC50 (HepG2) was 8000 nM. It also gave a CC50 (SK-MES-1) of 58000 nM.

Work on `COc1cc([C@@H]2c3cc4c(cc3[C@@H](O[C@@H]3O[C@@H]5CO[C@@H](C)O[C@H]5[C@H](O)[C@H]3O)[C@H]3COC(=O)[C@H]23)OCO4)cc(OC)c1O` [ETOPOSIDE] yielded a CC50 (SK-MEL-28) of 1200 nM, a CC50 (CCRF-SB) of 100 nM and a CC50 at 96 h [3] of 90 nM. The CC50 (MCF7) was 1000 nM, the CC50 (WIL2-NS) was 200 nM and the CC50 (HepG2) was 700 nM. It also gave a CC50 (SK-MES-1) of 300 nM.

`N#C/C(=C\c1cccc([N+](=O)[O-])c1)n1nnc2ccccc21` gave a CC50 at 96 h [3] of 400 nM.

For `N#C/C(=C\c1ccc(Cl)cc1)n1nc2ccccc2n1`, the CC50 at 96 h [3] was 16000 nM.

With `N#C/C(=C\c1ccc([N+](=O)[O-])cc1)n1nc2ccccc2n1` the CC50 at 96 h [3] was 400 nM.

With `N#C/C(=C\c1ccc(Br)cc1)n1nnc2ccccc21` the CC50 (SK-MEL-28) was 1100 nM, the CC50 (CCRF-SB) was 300 nM and the Activity (K562 [1]) was 22.41%. For the same compound, the Activity (K562 [2]) was 42.25%, the CC50 at 96 h [3] was 400 nM and the CC50 (MCF7) was 700 nM. The IC50 (50% antiproliferative concentration) (CCRF-CEM) was 400 nM, the CC50 (WIL2-NS) was 600 nM and the CC50 (HepG2) was 2100 nM. For the same compound, the IC50 (50% proliferation-inhibition concentration) (DU-145) was 1700 nM, the Activity (K562 [4]) was 35.34% and the CC50 (SK-MES-1) was 2400 nM.

For `N#C/C(=C\c1ccccc1I)n1nnc2ccccc21`, the CC50 at 96 h [3] was 25000 nM.

Work on `Cc1cc2nnn(/C(C#N)=C/c3ccc(Cl)cc3)c2cc1C` yielded a CC50 at 96 h [3] of 24000 nM.

In the case of `N#C/C(=C\c1cccc([N+](=O)[O-])c1)n1nnc2cc(C(F)(F)F)ccc21`, the CC50 at 96 h [3] was 700 nM.

`Cc1ccc(/C=C(\C#N)n2nc3ccccc3n2)cc1` gave a CC50 at 96 h [3] of 20000 nM.

`COc1ccc(/C=C(\C#N)n2nnc3ccccc32)cc1OC` showed a CC50 at 96 h [3] of 7500 nM.

With `COc1ccc(/C=C(\C#N)n2nnc3cc(Cl)c(Cl)cc32)cc1` the CC50 (SK-MEL-28) was > 100000 nM, the CC50 (CCRF-SB) was > 100000 nM and the CC50 at 96 h [3] was 14000 nM. For the same compound, the CC50 (MCF7) was > 100000 nM, the IC50 (50% antiproliferative concentration) (CCRF-CEM) was > 100000 nM and the CC50 (WIL2-NS) was > 100000 nM. The CC50 (HepG2) was > 100000 nM, the IC50 (50% proliferation-inhibition concentration) (DU-145) was > 100000 nM and the CC50 (SK-MES-1) was > 100000 nM.

`COc1cccc(/C=C(\C#N)n2nnc3ccccc32)c1` gave a CC50 at 96 h [3] of 4700 nM.

In the case of `N#C/C(=C\c1ccc2c(c1)OCO2)n1nnc2ccccc21`, the inhibition [5] was “inactive”, the CC50 (SK-MEL-28) was 3300 nM and the CC50 (CCRF-SB) was 600 nM. It also gave an Activity (K562 [1]) of 22.67%, an Activity (K562 [2]) of 10.9% and a CC50 at 96 h [3] of 100 nM. It also gave a CC50 (MCF7) of 1300 nM, an IC50 (50% antiproliferative concentration) (CCRF-CEM) of 900 nM and a CC50 (WIL2-NS) of 600 nM. For the same compound, the CC50 (HepG2) was 3100 nM, the IC50 (50% proliferation-inhibition concentration) (DU-145) was 3400 nM and the Activity (K562 [4]) was 66.34%. The pIC50 [6] was 6.07 and the CC50 (SK-MES-1) was 3300 nM.

With `N#C/C(=C\c1ccc(C(=O)O)cc1)n1nc2ccccc2n1` the CC50 at 96 h [3] was 16000 nM.

In the case of `Cc1cc2nnn(/C(C#N)=C/c3ccc4c(c3)OCO4)c2cc1C`, the CC50 at 96 h [3] was 1300 nM.

`N#C/C(=C\c1cccs1)n1nc2ccccc2n1` showed a CC50 at 96 h [3] of 132000 nM.

`Cc1cc2nnn(/C(C#N)=C/c3cccc([N+](=O)[O-])c3)c2cc1C` showed a CC50 at 96 h [3] of 500 nM.

With `N#C/C(=C\c1ccccc1[N+](=O)[O-])n1nnc2ccccc21` the CC50 at 96 h [3] was 31000 nM.

`COc1cc(/C=C(\C#N)n2nnc3ccccc32)cc(OC)c1OC` showed a CC50 at 96 h [3] of 2500 nM.

Compound `N#C/C(=C\c1ccc(F)cc1)n1nc2ccccc2n1` has a CC50 at 96 h [3] of 32000 nM.

With `COc1ccccc1/C=C(\C#N)n1nnc2ccccc21` the CC50 at 96 h [3] was 8300 nM.
